m-calpain inh – inhibitors of pig calpain II; actives 0.37% (n = 220,000); purified calpain II, fluorogenic peptide substrate, 30 min; inhibition, % at 16 µM; AID 1236;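 active = inhibition above about 50%, limit read from the data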
Arbovirus anti – arbovirus infection inhibition | arbovirus infection cell-based antiviral screen | inhibition, % at 10 µM | actives 0.37% (n = 200,000) | AID 1251; in the data active = inhibition above about 30%
Cl transport mod – modulates chloride dependent transport by human KCC2 | Q9H2X9 | KCC2 cells, thallium flux FluoZin-2 fluorescence | B-score of Tl+ flux slope (higher = more flux/activation; lower = inhibition) at 10 µM | actives 2.2% (n = 190,000);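 active = thallium flux slope and its plate-corrected score both differing from the plate sample mean at a set confidence after two filtering rounds, in either direction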;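 note: slope of fluorescence scaled to starting intensity during 10 to 20 s after thallium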
MDM2 E3 inh – blocks human Mdm2 ubiquitin ligase activity | Q00987 | cell-based MDM2 ubiquitination luciferase reporter, 2 h; 0 = plate control, 100 = twice control, blank-subtracted | signal enhancement, % at 5 µM | actives 0.11% (n = 210,000);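 active = signal enhancement of 30% or more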;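 note: luminescence tracks abundance of the self-degrading MDM2-luciferase fusion protein; higher signal means inhibition of MDM2 E3 ligase activity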
Target sequence (Q00987 whole entry, looked up, the tested form may be a part): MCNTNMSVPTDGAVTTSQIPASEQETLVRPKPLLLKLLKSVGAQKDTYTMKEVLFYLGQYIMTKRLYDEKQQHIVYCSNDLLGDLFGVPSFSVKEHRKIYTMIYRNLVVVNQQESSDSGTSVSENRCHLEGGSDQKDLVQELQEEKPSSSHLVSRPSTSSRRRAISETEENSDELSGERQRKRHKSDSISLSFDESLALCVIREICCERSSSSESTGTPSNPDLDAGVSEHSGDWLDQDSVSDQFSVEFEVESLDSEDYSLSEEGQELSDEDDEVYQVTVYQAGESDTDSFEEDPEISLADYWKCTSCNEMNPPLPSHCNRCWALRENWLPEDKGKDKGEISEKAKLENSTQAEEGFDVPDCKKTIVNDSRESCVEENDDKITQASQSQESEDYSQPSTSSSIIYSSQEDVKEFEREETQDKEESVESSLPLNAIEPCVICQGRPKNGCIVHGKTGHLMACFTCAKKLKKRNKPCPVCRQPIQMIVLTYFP
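Assay system: mammalian cells stably expressing self-ubiquitinating, self-degrading MDM2 E3–luciferase fusion. Quantity: 2000 cells in each well. Medium: DMEM culture medium. Compound dosing: single-point 5 µM. Timing: cell settling 4 h, compound treatment 2 h, both 37 °C. Technique: luciferase luminescence. Read-out basis: percent signal gain over controls, blank-subtracted. Benchmarks: plate controls and plate blanks.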
PKD1 inh – PKD1 (human) kinase inhibition | inhibition, % (test concentration not listed) | AID 797 | actives 0.056% (n = 200,000) | PKD1 kinase fluorescence polarization assay; in the data active = inhibition above about 50%
ROMK primary – modulates human ROMK potassium channel activity; Tet-inducible ROMK, thallium flux fluorescence; actives lie on both sides; P48048; actives 2% (n = 130,000); B-score at 10 µM;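 active = signal ratio slope over the read window, or its plate-corrected B-score, at least 3 SD from the plate mean, either direction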;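 note: B-score of the F/F0 ratio slope over 7 to 12 s after thallium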
KCC2 sec1 – confirmation of human KCC2 transport modulators; shares compounds with Cl transport mod; HEK293-KCC2, thallium flux, FluoZin2 fluorescence; active compounds read high; normalised thallium flux (F/F0 slope) at 10 µM; actives 15% (n = 3,700);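 active = thallium flux slope above the same plate's solvent-only control mean plus 3 SD; inconclusive = the two replicate wells disagree; inactive = no significant difference from solvent-only control wells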
KCC2 bumet counter – bumetanide-insensitive thallium flux in KCC2 cells with ouabain, counter-screen; shares compounds with Cl transport mod; HEK293-KCC2 + bumetanide/ouabain, thallium flux FluoZin2; active compounds read high; normalized thallium flux at 10 µM; actives 49% (n = 3,700);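 active = thallium entry rate above the same plate's blocked-transporter control wells by more than 3 SD; inconclusive = the two repeat wells disagree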;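 note: raw slope of fluorescence over initial fluorescence between 10 and 20 s after thallium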
KCC2 secondary2 – confirmation of human KCC2 transport modulators; actives 23% (n = 3,700); shares compounds with Cl transport mod; HEK293-KCC2, thallium flux FluoZin2 fluorescence; actives lie on both sides; F/F0 rise rate, 10–20 s post-thallium; normalized thallium flux at 10 µM;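 active = thallium flux slope more than 3 SD above or below the plate's solvent-only control mean, mostly below; inconclusive = the two repeat wells disagreed; inactive = no significant shift from solvent-only controls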;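 note: raw slope with 0.1% DMSO as baseline and bumetanide as block control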
HEK293 Tl flux – counter-screen for KCC2 modulators: effect in parental HEK293 cells. actives 46% (n = 3,700). thallium flux FluoZin2, ouabain; baseline-ratio fluorescence slope, 10–20 s after thallium. thallium flux rate (normalised fluorescence) at 10 µM. shares compounds with Cl transport mod;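 active = thallium flux rate significantly above the same plate's solvent-only control wells, beyond their mean plus 3 SD; inconclusive = the two replicate wells gave conflicting results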
KCC2 ouabain – KCC2 (human) modulation, ouabain retest; shares compounds with Cl transport mod; HEK293-KCC2, thallium flux FluoZin2 fluorescence; bidirectional: low = inhibitor, high = activator; raw Tl+ flux slope (below DMSO = inhibition, above = activation) at 10 µM; actives 48% (n = 3,700); AID 1717;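 active = thallium flux slope beyond 3 SD from same-plate DMSO control mean in most replicates, usually higher, sometimes lower; inconclusive = repeat tests gave conflicting results; inactive = no significant difference from controls in most replicates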;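 note: slope of initial-normalized fluorescence between seconds 10 and 20 after thallium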
HEK293 Tl flux2 – acts in parental HEK cells, second KCC2 counter-screen. HEK293 parental, thallium flux FluoZin-2 fluorescence slope. thallium flux slope at 10 µM. AID 1718. shares compounds with Cl transport mod. actives 33% (n = 3,700);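 active = thallium flux slope above the same plate's solvent-control mean plus 3 SD in both duplicate wells; inconclusive = duplicate wells that disagreed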;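 note: run without ouabain in cells lacking the KCC2 cotransporter; slope of fluorescence scaled to its starting value between 10 and 20 s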
Numbers without * were called inactive; ? = inconclusive; · = no result shown. Sampled rows, rich in hits. Any-hit rate of the full collection: about 3.7%.

SMILES | m-calpain inh | Arbovirus anti | Cl transport mod | MDM2 E3 inh | PKD1 inh | ROMK primary | KCC2 sec1 | KCC2 bumet counter | KCC2 secondary2 | HEK293 Tl flux | KCC2 ouabain | HEK293 Tl flux2
O=c1oc2ccccc2c(Nc2cccc3ccccc23)c1[N+](=O)[O-] | 16.4 | 15.7 | -2.57* | -5.7 | -19.6 | · | 0.00773 | 0.00581 | 0.0318 | 0.00338 | 0.0159* | 0.0109
CC(=O)c1nnn(-c2ccc([N+](=O)[O-])cc2)c1C | -11.6 | 3.2 | -0.412 | -8.0 | -1.1 | 0.639 | · | · | · | · | · | ·
Cc1ccc(-c2nn(-c3ccccc3)cc2/C=N/n2c(-c3cccs3)n[nH]c2=S)cc1 | -34.7 | · | 4.58* | -8.1 | · | -0.0366 | 0.0106 | 0.00941* | 0.0301 | 0.0183* | 0.0211 | 0.0118
CCc1ccc(Nc2nnc(SC3CCOC3=O)s2)cc1 (stereo unspecified) | 5.0 | 9.0 | -5.31* | 0.9 | -0.2 | · | 0.00636 | ? | 0.0229* | 0.00685 | ? | 0.0103
O=C(CSc1ccc(-c2ccc(Cl)cc2)nn1)N1CCCc2ccccc21 | 16.9 | -17.9 | -0.459 | -6.8 | 8.1 | · | · | · | · | · | · | ·
COC(=O)[C@@H](NC(=O)O[C@@H]1C(=O)c2ccc(OC)cc2O[C@H]1c1cccc(C(F)(F)F)c1)C(C)C | 6.1 | 3.6 | 5.57* | · | 3.7 | -0.608 | 0.00644 | 0.0107* | 0.0311 | 0.0146* | ? | 0.013*
Cc1ccc(C)c2c1[nH]c1ccccc12 | -22.8 | -7.0 | · | 13.7 | 3.3 | 0.455 | · | · | · | · | · | ·
O=C(Cn1cnc2c(nnn2Cc2ccccc2)c1=O)N1CCN(c2ccccc2)CC1 | -4.1 | -20.9 | -4.46* | -8.1 | 6.7 | · | 0.00651 | 0.00652 | 0.0323 | 0.0086 | 0.0144* | 0.0113
C/C(=C\C(=O)c1ccc(Cl)s1)N(C)C | -3.8 | -1.3 | 3.78* | -22.7 | -2.0 | -0.512 | 0.0109 | 0.0143* | 0.0364 | ? | ? | 0.0107
O=C(Nc1ncccn1)c1cc([N+](=O)[O-])cc([N+](=O)[O-])c1 | -5.6 | 1.6 | 0.0174 | 0.8 | -5.6 | -0.636 | · | · | · | · | · | ·
CCCC(c1nnnn1C(C)(C)C)N1CCN(Cc2ccccc2OC)CC1 (stereo unspecified) | -9.9 | 1.5 | -0.511 | -14.3 | -5.1 | 0.0773 | · | · | · | · | · | ·
O=C(CC(c1ccccc1)c1ccccc1O)NCCN1CCOCC1 (stereo unspecified) | -57.3 | 22.7 | -0.445 | 1.5 | 1.6 | 0.0927 | · | · | · | · | · | ·
C(=C\c1ccccc1)/CSc1nnc(-c2ccccc2)n1Cc1ccco1 | 1.0 | -16.3 | -2.92 | -3.5 | -2.6 | · | 0.0163 | ? | 0.0227* | 0.00418* | 0.0125* | 0.00745*
COC(=O)c1ccc2nc(Nc3nc4c(F)cc(F)cc4s3)sc2c1 | -152.4 | -33.8 | 9.22* | -33.9 | -6.0 | -0.867 | 0.00735 | 0.0191* | 0.0407* | 0.0159* | 0.0282* | 0.0214*
O=C(OCC(=O)N1CCN(C(=O)c2ccco2)CC1)c1sc2ccccc2c1Cl | 20.6 | 7.5 | -3.96* | -12.8 | -10.2 | · | 0.00658 | ? | ? | 0.00835 | 0.0184 | 0.0117
